Assays:
Type in all cases: functional
OVCAR-4 = experiment: Cytotoxicity against human OVCAR4 cells assessed as cell growth at 10^-5 M after 48 hrs by SRB assay; conditions: OVCAR-4, 48 h, read-out: Activity
Method in brief: (§1)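 NCI 60-panel single-dose primary screen at 10^-5 M. Cells are grown in RPMI 1640 with 5% FBS and 2 mM L-glutamine and preincubated 24 h at 37 °C. Drug exposure is 48 h. Cells are TCA-fixed, stained with SRB and absorbance is read at 515 nm. Results are reported as percent growth of treated cells versus untreated controls, corrected using time-zero plates.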

CCRF-CEM = experiment: Cytotoxicity against human CCRF-CEM cells assessed as cell growth at 10^-5 M after 48 hrs by SRB assay; conditions: read-out: Activity
Method in brief: (§2)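 NCI 60 single-dose screen at 10^-5 M. Cells in RPMI 1640 with 5% FBS and 2 mM L-glutamine, preincubated 24 h at 37 °C/5% CO2. Drug from DMSO stock, then 48 h exposure. TCA fixation, SRB staining, absorbance at 515 nm. Result given as percent growth of treated cells relative to untreated control.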

SK-OV-3 = experiment: Cytotoxicity against human SKOV3 cells assessed as cell growth at 10^-5 M after 48 hrs by SRB assay; conditions: SK-OV-3, 48 h, read-out: Activity; method in brief: as §1
MCF7 = experiment: Cytotoxicity against human MCF7 cells assessed as cell growth at 10^-5 M after 48 hrs by SRB assay; conditions: MCF7, 48 h, read-out: Activity; method in brief: as §2
CAKI-1 = experiment: Cytotoxicity against human Caki1 cells assessed as cell growth at 10^-5 M after 48 hrs by SRB assay; conditions: CAKI-1, 48 h, read-out: Activity; method in brief: as §2
RPMI-8226 = experiment: Cytotoxicity against human RPMI8226 cells assessed as cell growth at 10^-5 M after 48 hrs by SRB assay; conditions: RPMI-8226, 48 h, read-out: Activity; method in brief: as §1
HCC 2998 = experiment: Cytotoxicity against human HCC2998 cells assessed as cell growth at 10^-5 M after 48 hrs by SRB assay; conditions: HCC 2998, 48 h, read-out: Activity; method in brief: as §2
A549 = experiment: Cytotoxicity against human A549 cells assessed as cell growth at 10^-5 M after 48 hrs by SRB assay; conditions: A549, 48 h, read-out: Activity; method in brief: as §2
MDA-MB-468 = experiment: Cytotoxicity against human MDA-MB-468 cells assessed as cell growth at 10^-5 M after 48 hrs by SRB assay; conditions: MDA-MB-468, 48 h, read-out: Activity; method in brief: as §1
HOP-92 = experiment: Cytotoxicity against human HOP92 cells assessed as cell growth at 10^-5 M after 48 hrs by SRB assay; conditions: HOP-92, 48 h, read-out: Activity; method in brief: as §2
HL-60(TB) = experiment: Cytotoxicity against human HL-60(TB) cells assessed as cell growth at 10^-5 M after 48 hrs by SRB assay; conditions: HL-60, 48 h, read-out: Activity
Method in brief: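 NCI 60-panel single-dose screen. Cells were grown in RPMI 1640 with 5% FBS and 2 mM L-glutamine, preincubated 24 h, then exposed to compound at 10^-5 M (from DMSO stock) for 48 h at 37 °C, 5% CO2. Settled suspension cells were TCA-fixed and SRB-stained, with absorbance read at 515 nm. The value is percent growth of treated versus untreated control cells.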

SF-268 = experiment: Cytotoxicity against human SF268 cells assessed as cell growth at 10^-5 M after 48 hrs by SRB assay; conditions: SF-268, 48 h, read-out: Activity; method in brief: as §1
SNB-19 = experiment: Cytotoxicity against human SNB19 cells assessed as cell growth at 10^-5 M after 48 hrs by SRB assay; conditions: SNB-19, 48 h, read-out: Activity; method in brief: as §1
SK-MEL-5 = experiment: Cytotoxicity against human SK-MEL-5 cells assessed as cell growth at 10^-5 M after 48 hrs by SRB assay; conditions: SK-MEL-5, 48 h, read-out: Activity; method in brief: as §1
SF-295 = experiment: Cytotoxicity against human SF295 cells assessed as cell growth at 10^-5 M after 48 hrs by SRB assay; conditions: SF-295, 48 h, read-out: Activity; method in brief: as §1
LOX IMVI = experiment: Cytotoxicity against human LOXIMVI cells assessed as cell growth at 10^-5 M after 48 hrs by SRB assay; conditions: read-out: Activity; method in brief: as §2
NCI-H226 = experiment: Cytotoxicity against human NCI-H226 cells assessed as cell growth at 10^-5 M after 48 hrs by SRB assay; conditions: NCI-H226, 48 h, read-out: Activity; method in brief: as §1
SK-MEL-2 = experiment: Cytotoxicity against human SK-MEL-2 cells assessed as cell growth at 10^-5 M after 48 hrs by SRB assay; conditions: SK-MEL-2, 48 h, read-out: Activity; method in brief: as §1
UO-31 = experiment: Cytotoxicity against human UO31 cells assessed as cell growth at 10^-5 M after 48 hrs by SRB assay; conditions: UO-31, 48 h, read-out: Activity
Method in brief: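 NCI primary single-dose screen at 10^-5 M. Cells grown in RPMI 1640 with 5% FBS and 2 mM L-glutamine, given 24 h before drug addition, then 48 h exposure at 37 °C, 5% CO2. Cells TCA-fixed, stained with SRB, read at 515 nm. Reported as percent growth of treated cells relative to untreated controls.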

RXF 393 = experiment: Cytotoxicity against human RXF393 cells assessed as cell growth at 10^-5 M after 48 hrs by SRB assay; conditions: RXF 393, 48 h, read-out: Activity; method in brief: as §1
M14 = experiment: Cytotoxicity against human M14 cells assessed as cell growth at 10^-5 M after 48 hrs by SRB assay; conditions: M14, 48 h, read-out: Activity; method in brief: as §2
IGROV-1 = experiment: Cytotoxicity against human IGROV1 cells assessed as cell growth at 10^-5 M after 48 hrs by SRB assay; conditions: IGROV-1, 48 h, read-out: Activity; method in brief: as §2
HCT-116 = experiment: Cytotoxicity against human HCT116 cells assessed as cell growth at 10^-5 M after 48 hrs by SRB assay; conditions: HCT-116, 48 h, read-out: Activity; method in brief: as §2
MOLT-4 = experiment: Cytotoxicity against human MOLT4 cells assessed as cell growth at 10^-5 M after 48 hrs by SRB assay; conditions: MOLT-4, 48 h, read-out: Activity; method in brief: as §1
SK-MEL-28 = experiment: Cytotoxicity against human SK-MEL-28 cells assessed as cell growth at 10^-5 M after 48 hrs by SRB assay; conditions: SK-MEL-28, 48 h, read-out: Activity; method in brief: as §1
OVCAR-3 = experiment: Cytotoxicity against human OVCAR3 cells assessed as cell growth at 10^-5 M after 48 hrs by SRB assay; conditions: OVCAR-3, 48 h, read-out: Activity; method in brief: as §1
OVCAR-5 = experiment: Cytotoxicity against human OVCAR5 cells assessed as cell growth at 10^-5 M after 48 hrs by SRB assay; conditions: OVCAR-5, 48 h, read-out: Activity; method in brief: as §1

| SMILES | growth at 10 µM (OVCAR-4) | growth at 10 µM (CCRF-CEM) | growth at 10 µM (SK-OV-3) | growth at 10 µM (MCF7) | growth at 10 µM (CAKI-1) | growth at 10 µM (RPMI-8226) | growth at 10 µM (HCC 2998) | growth at 10 µM (A549) | growth at 10 µM (MDA-MB-468) | growth at 10 µM (HL-60(TB)) | growth at 10 µM (SF-268) | growth at 10 µM (SNB-19) | growth at 10 µM (SK-MEL-5) | growth at 10 µM (SF-295) | growth at 10 µM (LOX IMVI) | growth at 10 µM (NCI-H226) | growth at 10 µM (UO-31) | growth at 10 µM (RXF 393) | growth at 10 µM (M14) | growth at 10 µM (IGROV-1) | other results |
| --- | --- | --- | --- | --- | --- | --- | --- | --- | --- | --- | --- | --- | --- | --- | --- | --- | --- | --- | --- | --- | --- |
| C#Cc1cccc(Nc2ncnc3ccc(N/C=C(\C#N)C(=O)OCC)cc23)c1 | 94% | 103% | 97% | 96.8% | 56.1% | 101% | 102% | 85.1% | 40.4% | 97.5% | 94.4% | 85.1% | 89.4% | 95.6% | 103% | 89.8% | 58.6% | 92.9% | 114% | 77.4% | growth at 10 µM (HOP-92): 90.3%; growth at 10 µM (SK-MEL-2): 123%; growth at 10 µM (HCT-116): 103%; growth at 10 µM (MOLT-4): 87.5%; growth at 10 µM (SK-MEL-28): 103%; growth at 10 µM (OVCAR-3): 78.7%; growth at 10 µM (OVCAR-5): 89.5% |
| CCOC(=O)/C(C#N)=C\Nc1ccc2ncnc(Nc3ccc(Cl)cc3Cl)c2c1 | 95.1% | 70.9% | 97% | 87.6% | 39% | 79.5% | 119% | 72.1% | 56.4% | 108% | 73% | 86.4% | 78.3% | 82.2% | 87.5% | 99.8% | 42% | 77% | 106% | 55% | growth at 10 µM (HOP-92): 56.5%; growth at 10 µM (SK-MEL-2): 110%; growth at 10 µM (HCT-116): 92.9%; growth at 10 µM (MOLT-4): 58.8%; growth at 10 µM (SK-MEL-28): 109%; growth at 10 µM (OVCAR-3): 67.6%; growth at 10 µM (OVCAR-5): 82.2% |
| NC(=O)Nc1ccc2ncnc(Nc3ccc(Cl)cc3)c2c1 | 91.9% | 96% | 30.2% | 86.5% | 40.1% | 101% | 97.9% | 72.5% | -7.15% | 99.9% | 79.7% | 78.6% | 89.2% | 90.7% | 95.5% | 99.8% | 58% | 93.7% | 107% | 61% | growth at 10 µM (HOP-92): 74.2%; growth at 10 µM (SK-MEL-2): 127%; growth at 10 µM (HCT-116): 96.4%; growth at 10 µM (MOLT-4): 71.2%; growth at 10 µM (SK-MEL-28): 106%; growth at 10 µM (OVCAR-3): 74.2%; growth at 10 µM (OVCAR-5): 83.6% |
| NC(=O)Nc1ccc2ncnc(Nc3cccc(O)c3)c2c1 | 112% | 108% | 87.5% | 97.3% | 84.8% | 112% | 102% | 93.5% | 67.9% | 105% | 85.4% | 93.1% | 101% | 98.1% | 101% | 102% | 80.1% | 111% | 102% | 107% | growth at 10 µM (HOP-92): 78%; growth at 10 µM (HCT-116): 109%; growth at 10 µM (MOLT-4): 98.8%; growth at 10 µM (SK-MEL-28): 114%; growth at 10 µM (OVCAR-3): 82.8%; growth at 10 µM (OVCAR-5): 98.1% |
| CCOC(=O)/C(C#N)=C\Nc1ccc2ncnc(Nc3ccc(Cl)cc3)c2c1 | 89% | 50.1% | 85% | 111% | 32.6% | 62.9% | 101% | 66.1% | 26.6% | 76.2% | 76.1% | 88% | 72% | 74.3% | 87.5% | 99.3% | 43% | 83.2% | 106% | 52.4% | growth at 10 µM (SK-MEL-2): 105%; growth at 10 µM (HCT-116): 84.5%; growth at 10 µM (MOLT-4): 50.1%; growth at 10 µM (SK-MEL-28): 105%; growth at 10 µM (OVCAR-3): 50.2%; growth at 10 µM (OVCAR-5): 92.8% |
